Test results from ChEMBL document CHEMBL2150942, “Synthesis and antibacterial activity of novel 1,3-diphenyl-1H-pyrazoles functionalized with phenylalanine-derived rhodanines” (Eur J Med Chem, 2012).
Converted amounts (≈) assume the structure as drawn.

Assays:
Staphylococcus aureus [1] = assay: Antibacterial activity against Staphylococcus aureus KCTC 503 after 20 hrs by two fold serial dilution assay; format: functional; conditions: KCTC 503, 20 h
Staphylococcus aureus [2] = assay: Antibacterial activity against Staphylococcus aureus RN4220 after 20 hrs by two fold serial dilution assay; format: functional; conditions: RN4220, 20 h
Escherichia coli [3] = assay: Antibacterial activity against Escherichia coli CCARM 1924 after 20 hrs by two fold serial dilution assay; format: functional; conditions: CCARM 1924, 20 h
Escherichia coli [4] = assay: Antibacterial activity against Escherichia coli CCARM 1356 after 20 hrs by two fold serial dilution assay; format: functional; conditions: CCARM 1356, 20 h
Staphylococcus aureus [5] = assay: Antibacterial activity against methicillin-resistant Staphylococcus aureus CCARM 3167 after 20 hrs by two fold serial dilution assay; format: functional; conditions: CCARM 3167, 20 h
Staphylococcus aureus [6] = assay: Antibacterial activity against methicillin-resistant Staphylococcus aureus CCARM 3506 after 20 hrs by two fold serial dilution assay; format: functional; conditions: CCARM 3506, 20 h
Staphylococcus aureus [7] = assay: Antibacterial activity against quinolone-resistant Staphylococcus aureus CCARM 3505 after 20 hrs by two fold serial dilution assay; format: functional; conditions: CCARM 3505, 20 h
Staphylococcus aureus [8] = assay: Antibacterial activity against quinolone-resistant Staphylococcus aureus CCARM 3519 after 20 hrs by two fold serial dilution assay; format: functional; conditions: CCARM 3519, 20 h
Staphylococcus aureus [9] = assay: Ratio of norfloxacin MIC to compound MIC for methicillin-resistant Staphylococcus aureus CCARM 3167; format: functional
Staphylococcus aureus [10] = assay: Ratio of norfloxacin MIC to compound MIC for methicillin-resistant Staphylococcus aureus CCARM 3506; format: functional
HeLa [11] = assay: Cytotoxicity against human HeLa cells after 48 hrs by MTT assay; format: cell-based
How it was run: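 HeLa cells grown in DMEM with 10% FBS and penicillin-streptomycin at 37 °C in 5% CO₂, passaged three times. About 1 × 10⁴ cells/well were seeded and attached overnight, then given a range of compound concentrations for 48 h. MTT (5 mg/ml stock) was added for 4 h, formazan dissolved in DMSO, and OD read at 570 nm. Run four times; IC50 was the concentration giving 50% growth inhibition.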

HeLa [12] = assay: Cytotoxicity against human HeLa cells assessed as decrease in cell viability at 1 ug/mL after 48 hrs by MTT assay; format: cell-based
How it was run: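 HeLa cells (DMEM, 10% FBS, antibiotics, 37 °C, 5% CO₂) were seeded at about 1 × 10⁴ cells/well, left overnight, then exposed to compound for 48 h. Viability was read by MTT (5 mg/ml stock, 4 h), with formazan dissolved in DMSO and absorbance taken at 570 nm. Assay performed four times.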

Structure (SMILES) | MIC (Staphylococcus aureus [1]) [µg/mL] | MIC (Staphylococcus aureus [2]) [µg/mL] | MIC (Escherichia coli [3]) [µg/mL] | MIC (Escherichia coli [4]) [µg/mL] | MIC (Staphylococcus aureus [5]) [µg/mL] | MIC (Staphylococcus aureus [6]) [µg/mL] | MIC (Staphylococcus aureus [7]) [µg/mL] | MIC (Staphylococcus aureus [8]) [µg/mL] | Ratio (Staphylococcus aureus [9]) | Ratio (Staphylococcus aureus [10]) | IC50 (HeLa [11]) [µg/mL] | Activity (HeLa [12])
O=C(O)[C@@H](Cc1ccccc1)N1C(=O)/C(=C/c2cn(-c3ccccc3)nc2-c2ccc(Cl)cc2)SC1=S | 2 (≈ 3.66 µM) | 2 (≈ 3.66 µM) | > 64 | > 64 | 2 (≈ 3.66 µM) | 2 (≈ 3.66 µM) | 2 (≈ 3.66 µM) | 2 (≈ 3.66 µM) |  |  |  | 
O=C(O)[C@@H](Cc1ccccc1)N1C(=O)/C(=C/c2cn(-c3ccccc3)nc2-c2ccc(Cl)cc2Cl)SC1=S | 2 (≈ 3.45 µM) | 2 (≈ 3.45 µM) | > 64 | > 64 | 1 (≈ 1.72 µM) | 1 (≈ 1.72 µM) | 2 (≈ 3.45 µM) | 1 (≈ 1.72 µM) | 8 | 4 |  | 
Cc1ccc(-c2nn(-c3ccccc3)cc2/C=C2\SC(=S)N([C@H](Cc3ccccc3)C(=O)O)C2=O)c(C)c1 | 2 (≈ 3.71 µM) | 2 (≈ 3.71 µM) | > 64 | > 64 | 2 (≈ 3.71 µM) | 2 (≈ 3.71 µM) | 2 (≈ 3.71 µM) | 1 (≈ 1.85 µM) |  |  |  | 
Cc1ccc(-c2nn(-c3ccccc3)cc2/C=C2\SC(=S)N([C@H](Cc3ccccc3)C(=O)O)C2=O)cc1 | 1 (≈ 1.9 µM) | 2 (≈ 3.8 µM) | > 64 | > 64 | 1 (≈ 1.9 µM) | 1 (≈ 1.9 µM) | 1 (≈ 1.9 µM) | 1 (≈ 1.9 µM) | 8 | 4 | 20.2 (≈ 38.4 µM) | Non-toxic
O=C(O)[C@@H](Cc1ccccc1)N1C(=O)/C(=C/c2cn(-c3ccccc3)nc2-c2ccccc2)SC1=S | 8 (≈ 15.6 µM) | 2 (≈ 3.91 µM) | > 64 | > 64 | 4 (≈ 7.82 µM) | 4 (≈ 7.82 µM) | 4 (≈ 7.82 µM) | 4 (≈ 7.82 µM) |  |  |  | 
O=C(O)[C@@H](Cc1ccccc1)N1C(=O)/C(=C/c2cn(-c3ccccc3)nc2-c2cccc(Br)c2)SC1=S | 8 (≈ 13.5 µM) | 2 (≈ 3.39 µM) | > 64 | > 64 | 4 (≈ 6.77 µM) | 4 (≈ 6.77 µM) | 4 (≈ 6.77 µM) | 4 (≈ 6.77 µM) |  |  |  | 
O=C(O)[C@@H](Cc1ccccc1)N1C(=O)/C(=C/c2cn(-c3ccccc3)nc2-c2ccc(F)cc2)SC1=S | 16 (≈ 30.2 µM) | 4 (≈ 7.55 µM) | > 64 | > 64 | 1 (≈ 1.89 µM) | 1 (≈ 1.89 µM) | 1 (≈ 1.89 µM) | 1 (≈ 1.89 µM) | 8 | 4 |  | 
O=C(O)[C@@H](Cc1ccccc1)N1C(=O)/C(=C/c2cn(-c3ccccc3)nc2-c2ccc(Br)cc2)SC1=S | 16 (≈ 27.1 µM) | 4 (≈ 6.77 µM) | > 64 | > 64 | 1 (≈ 1.69 µM) | 1 (≈ 1.69 µM) | 1 (≈ 1.69 µM) | 16 (≈ 27.1 µM) | 8 | 4 |  | 
O=C(O)[C@@H](Cc1ccccc1)N1C(=O)/C(=C/c2cn(-c3ccccc3)nc2-c2ccc3ccccc3c2)SC1=S | 16 (≈ 28.5 µM) | 2 (≈ 3.56 µM) | > 64 | > 64 | 16 (≈ 28.5 µM) | 16 (≈ 28.5 µM) | 16 (≈ 28.5 µM) | 16 (≈ 28.5 µM) |  |  |  | 
O=C(O)[C@@H](Cc1ccccc1)N1C(=O)/C(=C/c2cn(-c3ccccc3)nc2-c2ccc([N+](=O)[O-])cc2)SC1=S | 16 (≈ 28.7 µM) | 4 (≈ 7.19 µM) | > 64 | > 64 | 1 (≈ 1.8 µM) | 1 (≈ 1.8 µM) | 1 (≈ 1.8 µM) | 1 (≈ 1.8 µM) | 8 | 4 |  | 
COc1ccccc1-c1nn(-c2ccccc2)cc1/C=C1\SC(=S)N([C@H](Cc2ccccc2)C(=O)O)C1=O | 16 (≈ 29.5 µM) | 2 (≈ 3.69 µM) | > 64 | > 64 | 16 (≈ 29.5 µM) | 16 (≈ 29.5 µM) | 16 (≈ 29.5 µM) | 16 (≈ 29.5 µM) |  |  |  | 
COc1ccc(-c2nn(-c3ccccc3)cc2/C=C2\SC(=S)N([C@H](Cc3ccccc3)C(=O)O)C2=O)cc1 | 16 (≈ 29.5 µM) | 4 (≈ 7.38 µM) | > 64 | > 64 | 4 (≈ 7.38 µM) | 4 (≈ 7.38 µM) | 4 (≈ 7.38 µM) | 8 (≈ 14.8 µM) |  |  |  | 
O=C(O)[C@@H](Cc1ccccc1)N1C(=O)/C(=C/c2cn(-c3ccccc3)nc2-c2ccccc2Cl)SC1=S | 2 (≈ 3.66 µM) | 2 (≈ 3.66 µM) | > 64 | > 64 | 1 (≈ 1.83 µM) | 1 (≈ 1.83 µM) | 2 (≈ 3.66 µM) | 1 (≈ 1.83 µM) | 8 | 4 | 30.2 (≈ 55.4 µM) | Non-toxic
COc1cccc(-c2nn(-c3ccccc3)cc2/C=C2\SC(=S)N([C@H](Cc3ccccc3)C(=O)O)C2=O)c1 | 16 (≈ 29.5 µM) | 4 (≈ 7.38 µM) | > 64 | > 64 | 16 (≈ 29.5 µM) | 16 (≈ 29.5 µM) | 16 (≈ 29.5 µM) | 16 (≈ 29.5 µM) |  |  |  | 
O=C(O)[C@@H](Cc1ccccc1)N1C(=O)/C(=C/c2cn(-c3ccccc3)nc2-c2ccccc2F)SC1=S | 16 (≈ 30.2 µM) | 4 (≈ 7.55 µM) | > 64 | > 64 | 4 (≈ 7.55 µM) | 4 (≈ 7.55 µM) | 2 (≈ 3.78 µM) | 4 (≈ 7.55 µM) |  |  |  | 
CCn1cc(C(=O)O)c(=O)c2cc(F)c(N3CCNCC3)cc21 [NORFLOXACIN] | 2 (≈ 6.26 µM) | 2 (≈ 6.26 µM) | 16 (≈ 50.1 µM) | 16 (≈ 50.1 µM) | 8 (≈ 25.1 µM) | 4 (≈ 12.5 µM) | > 64 | > 64 |  |  |  | 
Cc1onc(-c2ccccc2)c1C(=O)N[C@@H]1C(=O)N2[C@@H]1SC(C)(C)[C@@H]2C(=O)O [OXACILLIN] | 1 (≈ 2.49 µM) | 1 (≈ 2.49 µM) | > 64 | > 64 | > 64 | > 64 | 1 (≈ 2.49 µM) | 1 (≈ 2.49 µM) |  |  |  | 
